Data taken from PMC10556424 (RSC Advances, 2023).

Legend:
[1] = In vitro microsomal stability; type: in vitro ADME; settings: human liver microsomes, 1 μM, Table 3
How it was run: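 Compound (1 μM) with pooled human liver microsomes (0.4 mg mL−1) in 100 mM potassium phosphate, pH 7.4, with 3.3 mM MgCl2 and 1.3 mM β-NADPH. Organic solvent was ≤1%, at 37 °C. Time-point samples were quenched with ice-cold acetonitrile containing internal standard, centrifuged, and the supernatants analysed by LC-MS/MS. Results are intrinsic clearance.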

[2] = test system: HBV DNA in HBV-expressed HepG2.2.15 cells; assay: In vitro anti-HBV activity in HepG2.2.15 cell line; type: cell-based; settings: Hepatitis B virus, HepG2.2.15, 144 h, read-out: % HBV DNA remaining
How it was run: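 HepG2.2.15 cells were seeded at 5 × 10^5 per well in high-glucose DMEM with 10% heat-inactivated FBS, 300 mg L−1 G418, 1% non-essential amino acids and antibiotic–antimycotic, then held overnight at 37 °C, 5% CO2. Compound or 0.5% DMSO was given for 3 days, then renewed for 3 more days. Intracellular HBV DNA was measured by qPCR as % remaining versus vehicle; EC50 came from a 4-parameter nonlinear fit.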

CYP2C8 = target: T1, CYP2C8 (Homo sapiens, UniProt P10632); assay: CYP450 inhibition in human liver microsomes; type: in vitro ADME; settings: pooled human liver microsomes, pH 7.4, probe amodiaquine (1 μM)
T1 sequence (P10632 1-490): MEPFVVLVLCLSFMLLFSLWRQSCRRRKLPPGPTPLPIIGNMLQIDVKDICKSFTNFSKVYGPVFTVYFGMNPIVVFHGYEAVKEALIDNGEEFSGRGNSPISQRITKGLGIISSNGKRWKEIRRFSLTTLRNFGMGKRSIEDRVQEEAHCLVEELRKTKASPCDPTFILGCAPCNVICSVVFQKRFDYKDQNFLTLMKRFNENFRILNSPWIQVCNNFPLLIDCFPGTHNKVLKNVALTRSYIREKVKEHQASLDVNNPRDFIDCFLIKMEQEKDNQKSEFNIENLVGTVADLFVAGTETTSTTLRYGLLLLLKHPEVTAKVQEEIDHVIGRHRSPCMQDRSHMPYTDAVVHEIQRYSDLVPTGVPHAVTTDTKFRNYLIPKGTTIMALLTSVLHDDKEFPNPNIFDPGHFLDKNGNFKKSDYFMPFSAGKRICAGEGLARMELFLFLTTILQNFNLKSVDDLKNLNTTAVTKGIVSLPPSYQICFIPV
How it was run: (§1)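 Test compound at 10 μM with pooled human liver microsomes (0.2 mg mL−1) and a cocktail of 10 CYP probe substrates. Buffer was 100 mM potassium phosphate, pH 7.4, with 3.3 mM MgCl2, at 37 °C. β-NADPH (1.3 mM) started the reaction. After 10 min, ice-cold 3% formic acid in 5% acetonitrile stopped it. Centrifuged samples went to LC-MS/MS; each metabolite's formation is given as % inhibition versus control.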

CYP2A6 = target: T2, CYP2A6 (Homo sapiens, UniProt P11509); assay: CYP450 inhibition in human liver microsomes; type: in vitro ADME; settings: pooled human liver microsomes, pH 7.4, probe coumarin (1.5 μM)
T2 sequence (P11509 1-494): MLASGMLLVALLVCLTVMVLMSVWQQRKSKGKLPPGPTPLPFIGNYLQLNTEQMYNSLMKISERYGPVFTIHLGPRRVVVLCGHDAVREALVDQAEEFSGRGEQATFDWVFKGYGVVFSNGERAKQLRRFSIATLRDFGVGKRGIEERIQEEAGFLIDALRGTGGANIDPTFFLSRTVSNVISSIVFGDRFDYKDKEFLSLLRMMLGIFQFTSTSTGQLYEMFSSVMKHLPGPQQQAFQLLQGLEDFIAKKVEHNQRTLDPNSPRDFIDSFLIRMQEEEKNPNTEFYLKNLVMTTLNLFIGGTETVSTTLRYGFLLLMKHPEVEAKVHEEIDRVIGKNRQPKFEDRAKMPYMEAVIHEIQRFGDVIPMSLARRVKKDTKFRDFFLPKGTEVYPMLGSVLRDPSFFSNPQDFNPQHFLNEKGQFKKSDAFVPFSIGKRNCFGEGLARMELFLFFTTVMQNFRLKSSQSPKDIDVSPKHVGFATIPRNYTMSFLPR
How it was run: as §1

CYP2D6 = CYP2D6 (Homo sapiens, UniProt P10635); assay: CYP450 inhibition in human liver microsomes; type: in vitro ADME; settings: pooled human liver microsomes, pH 7.4, probe dextromethorphan (2.5 μM)
CYP2D6, sequence (P10635 whole entry): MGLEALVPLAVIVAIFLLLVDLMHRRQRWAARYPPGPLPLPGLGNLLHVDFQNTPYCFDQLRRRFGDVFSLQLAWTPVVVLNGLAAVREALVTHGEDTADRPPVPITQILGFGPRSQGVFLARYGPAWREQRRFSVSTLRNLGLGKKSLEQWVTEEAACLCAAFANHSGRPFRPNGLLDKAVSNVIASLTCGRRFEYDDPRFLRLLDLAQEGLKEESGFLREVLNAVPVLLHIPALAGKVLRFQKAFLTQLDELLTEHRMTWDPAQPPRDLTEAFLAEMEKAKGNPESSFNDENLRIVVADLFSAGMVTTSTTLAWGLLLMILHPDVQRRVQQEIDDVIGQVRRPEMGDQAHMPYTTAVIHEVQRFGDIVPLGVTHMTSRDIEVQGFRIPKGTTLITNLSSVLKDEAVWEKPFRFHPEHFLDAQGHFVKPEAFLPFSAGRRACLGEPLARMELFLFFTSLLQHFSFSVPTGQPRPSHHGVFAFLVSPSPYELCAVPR
How it was run: as §1

CLint [1]: 1.1 μL per min per mg protein
inhibition at 10 min, 10 µM (CYP2C8): 55%
inhibition at 10 min, 10 µM (CYP2A6): 57%
inhibition at 10 min, 10 µM (CYP2D6): 82%
Structure (SMILES): O=C(Nc1cc(F)c(F)c(F)c1)[C@H]1CCN(C(=O)c2cc3cnccc3[nH]2)C1 [CU04, (S)-1-(1H-Pyrrolo[3,2-c]pyridine-2-carbonyl)-N-(3,4,5-trifluorophenyl)pyrrolidine-3-carboxamide]
activity at 1 µM [2]: 67%
